According to ChEMBL document CHEMBL3860061, “A Novel Parkinson's Disease Drug Candidate with Potent Anti-neuroinflammatory Effects through the Src Signaling Pathway” (J Med Chem, 2016):
Calls of active or inactive are those of the source. No cut-off for these calls is given here.

How the values were obtained:
[1] = tested on: Mus musculus; test: Antineuro-inflammatrory activity in MPTP/probenecid-induced chronic C57/BL mouse Parkinson's disease model assessed as decrease in TNF-alpha level in midbrain at 10 to 20 mg/kg dosed once daily for 7 weeks post 10 doses of MPTP/probenecid for 5 weeks measured after last MPTP/probenecid dose by ELISA; assay type: functional, organism-based
Outline: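 Male C57/BL mice (22–25 g) received 10 doses of MPTP hydrochloride (25 mg/kg in saline, s.c.) plus probenecid (250 mg/kg in DMSO, i.p.) over 5 weeks. Only mice failing the rotarod afterwards were randomised to agent (5, 10, 20 mg/kg) or L-DOPA 20 mg/kg in 0.5% CMC-Na, once daily for 7 weeks. Midbrain lysate in non-denaturing buffer with protease inhibitor; IL-1β or TNF-α by ELISA, n = 6.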

[2] = target: Proto-oncogene tyrosine-protein kinase Src (Mus musculus) (UniProt P05480); test: Inhibition of Src signaling pathway in mouse BV2 cells assessed as suppression of LPS-induced NO release at 0.1 to 100 uM preincubated for 1 hr followed by LPS addition measured after 24 hrs relative to control by Griess assay; assay type: cell-based; conditions: BV-2
Outline: (§1)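 BV-2 cells in DMEM/10% FBS, plated at 5×10^3 per well. After 24 h, treated at 100, 50, 10, 5, 1 and 0.1 µM; 1 h later LPS 300 ng/mL added. After another 24 h, nitrite in the medium measured by Griess assay.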

[3] = tested on: Mus musculus; test: Effect on Src protein expression level in midbrain of MPTP/probenecid-induced chronic C57/BL mouse Parkinson's disease model at 5 to 20 mg/kg dosed once daily for 7 weeks post 10 doses of MPTP/probenecid for 5 weeks by Western blot analysis; assay type: functional, organism-based
[4] = tested on: Mus musculus; test: Antineuro-inflammatrory activity in alpha-syn A53T transgenic B6C3H mouse assessed as decrease in IL-1beta level in midbrain at 10 to 20 mg/kg dosed once daily for 12 consecutive weeks by ELISA; assay type: functional, organism-based
Outline: (§2)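 Male B6;C3H mice expressing mutant α-syn (A53T), from 4 months old, given agent (5, 10, 20 mg/kg) or L-DOPA 20 mg/kg in 0.5% CMC-Na once daily for 12 weeks. Wild-type controls received vehicle. Midbrain homogenised in non-denaturing lysis buffer with protease inhibitor; IL-1β or TNF-α measured by ELISA, n = 6, mean ± SD.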

[5] = tested on: Mus musculus; test: Increase in dopamine level in striatum of MPTP/probenecid-induced chronic C57/BL mouse Parkinson's disease model at 10 to 20 mg/kg dosed once daily for 7 weeks post 10 doses of MPTP/probenecid for 5 weeks measured after last MPTP/probenecid dose by HPLC analysis; assay type: functional, organism-based
Outline: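 Chronic model: 10 doses of MPTP·HCl (25 mg/kg s.c.) with probenecid (250 mg/kg i.p.) over 5 weeks. Rotarod-impaired mice then dosed with agent (5–20 mg/kg) or L-DOPA 20 mg/kg daily for 7 weeks. Striatum extracted in 0.6 N perchloric acid with phosphate/citrate/EDTA buffer; dopamine by HPLC, n = 8.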

[6] = tested on: Mus musculus; test: Neuroprotective activity in MPTP/probenecid-induced chronic C57/BL mouse Parkinson's disease model assessed as improvement in motor behavior at 5 to 20 mg/kg dosed once daily for 7 weeks post 10 doses of MPTP/probenecid for 5 weeks measured after last MPTP/probenecid dose by rotarod test; assay type: functional, organism-based
Outline: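 Chronic MPTP/probenecid model (10 doses over 5 weeks), then agent (5–20 mg/kg) or L-DOPA 20 mg/kg daily for 7 weeks. Rotarod at 14 rpm, up to 120 s, fall latency from three trials 1 h apart. Pole test: gauze-wrapped 50 cm pole, descent scored 1–5, two trials 1 h apart after pre-training. n = 15.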

[7] = target: Proto-oncogene tyrosine-protein kinase Src (Rattus norvegicus) (UniProt Q9WUD9); test: Inhibition of Src in Sprague-Dawley rat primary microglia cells assessed as suppression of LPS-stimulated PTEN phosphorylation at Tyr-240 residue at 10 uM preincubated for 1 hr followed by LPS challenge measured after 3 hrs by Western blot analysis
Outline: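 Primary microglia from 1-day-old Sprague-Dawley rat brains, grown to confluence 12–14 days, shaken off astroglia (>98% pure). Agent at 10 µM added 1 h before LPS 100 ng/mL. Phosphorylated Src, Akt and PTEN measured 3 h later by Western blot, n = 4.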

[8] = tested on: Mus musculus; test: Neuroprotective activity in MPTP-induced subacute C57/BL mouse Parkinson's disease model assessed as improvement in motor behavior at 5 to 20 mg/kg […] dosed 30 mins prior to each MPTP injection for 5 days and administered continously for 7 days post last MPTP dose by rotarod test; assay type: functional, organism-based
Outline: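 Sub-acute MPTP model (30 mg/kg i.p. × 5 days) in male C57/BL mice. Agent (5–20 mg/kg) or L-DOPA 20 mg/kg given 30 min before each injection and for 7 days after. Rotarod at 14 rpm, up to 120 s, fall latency over three trials 1 h apart. Pole test: 50 cm pole, descent scored 1–5, two trials 1 h apart, pre-trained. n = 15.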

[9] = tested on: Mus musculus; test: Neuroprotective activity in alpha-syn A53T transgenic B6C3H mouse assessed as improvement in motor behavior at 5 to 20 mg/kg dosed once daily for 12 consecutive weeks by pole test; assay type: functional, organism-based
[10] = tested on: Mus musculus; test: Neuroprotective activity in alpha-syn A53T transgenic B6C3H mouse assessed as reversal of decline of TH-positive neuron levels in substantia nigra at 10 to 20 mg/kg dosed once daily for 12 consecutive weeks by 3,3'-diaminobenzidine staining based light microscopic analysis; assay type: functional, organism-based
Outline: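 Transgenic male B6;C3H A53T α-syn mice, starting at 4 months, were given drug once daily for 12 weeks in 0.5% CMC-Na. Fixed brains were sectioned at 40 µm on a freezing microtome. Substantia nigra coronal sections were immunostained for TH, visualized with DAB and peroxide, and positive neurons counted by light microscopy under blinding.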

[11] = tested on: Mus musculus; test: Effect on ARHGAP21 protein expression level in midbrain of MPTP/probenecid-induced chronic C57/BL mouse Parkinson's disease model at 5 to 20 mg/kg dosed once daily for 7 weeks post 10 doses of MPTP/probenecid for 5 weeks by Western blot analysis; assay type: functional, organism-based
[12] = target: Proto-oncogene tyrosine-protein kinase Src (Mus musculus, UniProt P05480); test: Inhibition of Src in mouse BV2 cells assessed as suppression of LPS-induced NO release preincubated for 1 hr followed by LPS addition measured after 24 hrs by Griess assay; assay type: cell-based, BV-2; outline: as §1
[13] = tested on: Mus musculus; test: Effect on GSK3beta protein expression level in midbrain of MPTP/probenecid-induced chronic C57/BL mouse Parkinson's disease model at 5 to 20 mg/kg dosed once daily for 7 weeks post 10 doses of MPTP/probenecid for 5 weeks by Western blot analysis; assay type: functional, organism-based
[14] = tested on: Mus musculus; test: Effect on ARHGAP21 protein expression level in midbrain of MPTP/probenecid-induced chronic C57/BL mouse Parkinson's disease model at 5 to 20 mg/kg dosed once daily for 7 weeks post 10 doses of MPTP/probenecid for 5 weeks by iTRAQ-labelled 2D-LC/MS/MS analysis; assay type: functional, organism-based
[15] = tested on: Mus musculus; test: Antineuro-inflammatrory activity in alpha-syn A53T transgenic B6C3H mouse assessed as decrease in TNF-alpha level in midbrain at 10 to 20 mg/kg dosed once daily for 12 consecutive weeks by ELISA; assay type: functional, organism-based; outline: as §2

Chain of Proto-oncogene tyrosine-protein kinase Src (P05480 2-535 limits assumed): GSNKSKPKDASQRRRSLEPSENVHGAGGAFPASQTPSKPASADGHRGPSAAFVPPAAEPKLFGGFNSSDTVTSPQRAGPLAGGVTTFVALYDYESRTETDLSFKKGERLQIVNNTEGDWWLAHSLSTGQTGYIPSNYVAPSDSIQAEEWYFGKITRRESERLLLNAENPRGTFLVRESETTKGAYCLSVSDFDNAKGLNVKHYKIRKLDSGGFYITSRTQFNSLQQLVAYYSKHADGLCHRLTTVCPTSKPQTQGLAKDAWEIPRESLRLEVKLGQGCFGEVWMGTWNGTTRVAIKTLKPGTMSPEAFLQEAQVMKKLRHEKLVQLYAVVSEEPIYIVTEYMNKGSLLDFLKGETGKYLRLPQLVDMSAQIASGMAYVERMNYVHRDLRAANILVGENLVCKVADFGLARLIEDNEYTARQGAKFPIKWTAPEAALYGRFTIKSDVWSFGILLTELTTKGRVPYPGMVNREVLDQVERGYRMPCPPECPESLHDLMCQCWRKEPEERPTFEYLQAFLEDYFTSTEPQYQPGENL
Chain of Proto-oncogene tyrosine-protein kinase Src (Mus musculus) (P05480 2-535 limits assumed): as above
Chain of Proto-oncogene tyrosine-protein kinase Src (Rattus norvegicus) (Q9WUD9 2-536 limits assumed): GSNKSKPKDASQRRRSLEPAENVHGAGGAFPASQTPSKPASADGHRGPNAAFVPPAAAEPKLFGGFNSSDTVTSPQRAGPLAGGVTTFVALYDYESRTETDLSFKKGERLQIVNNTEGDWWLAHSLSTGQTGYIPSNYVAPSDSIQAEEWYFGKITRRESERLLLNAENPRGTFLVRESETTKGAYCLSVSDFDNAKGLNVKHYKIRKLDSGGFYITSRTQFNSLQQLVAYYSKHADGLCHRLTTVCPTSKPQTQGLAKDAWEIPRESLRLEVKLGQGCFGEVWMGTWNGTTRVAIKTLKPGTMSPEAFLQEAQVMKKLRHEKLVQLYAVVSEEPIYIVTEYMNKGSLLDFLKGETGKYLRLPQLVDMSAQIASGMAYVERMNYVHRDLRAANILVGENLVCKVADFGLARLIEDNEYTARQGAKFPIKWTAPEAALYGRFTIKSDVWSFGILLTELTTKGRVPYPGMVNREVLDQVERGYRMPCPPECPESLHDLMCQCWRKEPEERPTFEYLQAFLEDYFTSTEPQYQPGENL

Structure (SMILES): COc1cc(OC)c(CN[C@@H](CO)C(=O)O)c(OC)c1
- Activity [1]: Active
- inhibition [2]: Active
- Activity [3]: Active
- Activity [4]: Active
- Activity [5]: Active
- Activity [6]: Active
- inhibition [7]: Active
- Activity [8]: Active
- Activity [9]: Active
- Activity [10]: Active
- Activity [11]: Active
- IC50 [12]: 6.6 µM
- Activity [13]: Active
- Activity [14]: Active
- Activity [15]: Active
